Data published in publication PMC5617735 (Journal of the American Chemical Society, 2017).
≈ marks a conversion by molar mass, not a printed value. Non-standard residues stand in square brackets, D forms with d. Residues, ends and D or L forms follow the SMILES beside them. ξ: configuration not given here. *: point of attachment. ξI = CCC(C)C(N)C(=O)O; Butyryl = CCCC(=O)*

Key:
[1] = test system: Enterococcus faecalis OG1RF; assay: Antibacterial assay; format: cell-based; details: read-out: IC50, Enterococcus faecalis OG1RF
[2] = test system: Staphylococcus aureus Newman; assay: Antibacterial assay; format: cell-based; details: read-out: IC50, Staphylococcus aureus Newman
[3] = test system: Pseudomonas aeruginosa PAO1; assay: Antibacterial assay; format: cell-based; details: read-out: IC50, Pseudomonas aeruginosa PAO1
[4] = biological target: cathepsin B (Homo sapiens, UniProt P07858); assay: Cathepsin B inhibition assay; format: biochemical; details: read-out: Half-maximal inhibitory concentration (IC50), Cathepsin B Inhibition
[5] = test system: E. coli K12; assay: Antibacterial assay; format: cell-based; details: read-out: IC50, E. coli K12
[6] = test system: Bacillus subtilis 168; assay: Antibacterial assay; format: cell-based; details: read-out: IC50, Bacillus subtilis 168
[7] = test system: Saccharomyces pombe; assay: Antifungal assay; format: cell-based; details: read-out: IC50, Saccharomyces pombe
[8] = test system: Saccharomyces cerevisiae; assay: Antifungal assay; format: cell-based; details: read-out: IC50, Saccharomyces cerevisiae
[9] = test system: sur cluster (surA and surC transcripts); assay: RT-qPCR of sur cluster expression; format: cell-based, Streptomyces albus J1074; details: for induction of surA and surC: wt S. albus, vs DMSO control; for induction of surA and surC / elicitor concentration yielding optimal upregulation of sur: RT-qPCR; for upregulation of surC: at optimal elicitor concentration (~23 μM etoposide, ~30 μM ivermectin), vs DMSO; for elicitor concentration yielding optimal upregulation of sur: dose-response
Procedure, shortened: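 Wild-type S. albus J1074 cultures were exposed to the test compound, with DMSO as the negative control. surA and surC mRNA were measured by RT-qPCR and expressed as fold-change versus the DMSO control. For the dose-response, concentrations were multiples of a base level: 1x equals 5.7 μM or 7.6 μM final, depending on the elicitor.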

[10] = test system: S. albus; assay: Growth inhibition of S. albus by elicitors; format: cell-based, Streptomyces albus J1074
[11] = test system: surR; assay: RT-qPCR of surR expression upon elicitor exposure; format: cell-based, Streptomyces albus J1074; details: wt S. albus, vs DMSO control
[12] = test system: ΔsurR S. albus secondary metabolite production; assay: HPLC-Qtof-MS of sur metabolite production in ΔsurR strain treated with elicitor; format: cell-based, Streptomyces albus J1074; details: for increase in the production of surugamide I: HPLC-Qtof-MS; for upregulation of acyl-surugamide A / upregulation of albucyclone A: estimate based on lower limit of detection
[13] = test system: strains tested; assay: Antibacterial and antifungal assays; format: cell-based
[14] = test system: recA and lexA; assay: RT-qPCR of SOS response genes recA and lexA; format: cell-based, Streptomyces albus J1074; details: S. albus

With CC[C@@H](C)[C@H]1NC(=O)[C@H](C(C)C)NC(=O)[C@@H](C)NC(=O)[C@H](C(C)C)NC(=O)[C@@H](CC(C)C)NC(=O)[C@@H](Cc2ccccc2)NC(=O)[C@H]([C@@H](C)CC)NC(=O)[C@H](CCCCN)NC1=O [compound 11, surugamide G] (cyclo(I[dF][dL]V[dA]V[dI]K)) the IC50 [1] was > 100 µM, the IC50 [2] was > 100 µM and the IC50 [3] was > 100 µM. The IC50 [4] was > 100 µM, the IC50 [5] was > 100 µM and the IC50 [6] was > 100 µM. For the same molecule, the IC50 [7] was > 100 µM and the IC50 [8] was > 100 µM.

With CC[C@@H](C)[C@H]1NC(=O)[C@H](C(C)C)NC(=O)[C@@H](C)NC(=O)[C@H](C(C)C)NC(=O)[C@@H](CC(C)C)NC(=O)[C@@H](Cc2ccccc2)NC(=O)[C@H](C(C)C)NC(=O)[C@H](CCCCN)NC1=O [compound 12, surugamide H] (cyclo(KV[dF][dL]V[dA]V[dI])) the IC50 [4] was 12.4 µM.

With CCCC(=O)NCCCC[C@@H]1NC(=O)C(C(C)CC)NC(=O)C(C(C)CC)NC(=O)[C@@H](C)NC(=O)C(C(C)CC)NC(=O)[C@@H](CC(C)C)NC(=O)[C@@H](Cc2ccccc2)NC(=O)[C@H]([C@@H](C)CC)NC1=O (stereo partly drawn) [compound 15, acyl-surugamide A] (cyclo(I[dF][dL][ξI][dA][ξI][ξI]K(Butyryl))) the IC50 [1] was > 100 µM, the IC50 [2] was 27.4 µM and the IC50 [3] was > 100 µM. The IC50 [4] was 43.3 µM, the IC50 [5] was > 100 µM and the IC50 [6] was 21.7 µM. The IC50 [7] was 32.5 µM and the IC50 [8] was 3.5 µM.

CC(C)[C@@]1(NC(=O)[C@@H]2C[C@@H]3c4cccc5[nH]cc(c45)C[C@H]3N(C)C2)O[C@@]2(O)[C@@H]3CCCN3C(=O)[C@H](Cc3ccccc3)N2C1=O [dihydroergocristine] was tested, and the “induction of surA and surC” value [9] was 3 fold.

In the case of COc1cc([C@@H]2c3cc4c(cc3[C@@H](O[C@@H]3O[C@@H]5CO[C@@H](C)O[C@H]5[C@H](O)[C@H]3O)[C@H]3COC(=O)[C@H]23)OCO4)cc(OC)c1O [etoposide], the IC50 ([10]; Streptomyces albus, read-out: half-maximal inhibitory concentration (IC50) on S. albus) is reported as 10 µg/mL (≈ 17 µM), the “upregulation of surC” value [9] is reported as ~ 10 fold and the “elicitor concentration yielding optimal upregulation of sur” value [9] is reported as ~ 23 μM. For the same molecule, the “induction of surA and surC” value [9] was 3 fold, the “down-regulation of surR expression” value [11] was 2–2.5 fold and the “increase in the production of surugamide I” value [12] was > 35 fold. The “upregulation of acyl-surugamide A” value [12] was > 40 fold and the “upregulation of albucyclone A” value [12] was > 50 fold.

For albucyclone A [compound 16], the IC50 [4] was > 100 µM.

In the case of albucyclone F [compound 21], the IC50 [1] is reported as > 100 µM, the IC50 [2] is reported as > 100 µM and the IC50 [3] is reported as > 100 µM. The IC50 [4] was > 100 µM, the IC50 [5] was > 100 µM and the IC50 [6] was > 100 µM. The IC50 [7] was > 100 µM and the IC50 [8] was > 100 µM.

For albuquinone A [compound 22], the IC50 [1] was > 100 µM, the IC50 [2] was > 100 µM and the IC50 [3] was > 100 µM. For the same molecule, the IC50 [5] was > 100 µM, the IC50 [6] was > 100 µM and the IC50 [7] was > 100 µM. The “antibiotic activity against the strains tested” value [13] was “did not reveal significant antibiotic activity” and the IC50 [8] was > 100 µM.

For ivermectin, the “inhibition of S. albus growth” value ([10]; at the concentrations employed) was “did not inhibit S. albus growth”, the “upregulation of surC” value [9] was 4.5 fold and the “elicitor concentration yielding optimal upregulation of sur” value [9] was ~ 30 μM. The “induction of surA and surC” value [9] was 3 fold, the “induction of recA and lexA” value [14] was “no changes” and the “down-regulation of surR expression” value [11] was 2–2.5 fold. For the same molecule, the “increase in the production of surugamide I” value [12] was > 35 fold, the “upregulation of acyl-surugamide A” value [12] was > 40 fold and the “upregulation of albucyclone A” value [12] was > 50 fold.

In the case of surugamide I [compound 13], the IC50 [4] is reported as 9 µM.

With surugamide J [compound 14] the IC50 [1] was > 100 µM, the IC50 [2] was > 100 µM and the IC50 [3] was > 100 µM. The IC50 [4] was > 100 µM, the IC50 [5] was > 100 µM and the IC50 [6] was > 100 µM. The IC50 [7] was > 100 µM and the IC50 [8] was > 100 µM.
